From PubChem
Compounds with a hit are over-represented: about 4.2% of the library has one in this group of screens.
KCNQ1 pot: potentiators or activators of KCNQ1 channel, primary screen, cell-based, thallium flux, high-throughput; Potassium voltage-gated channel subfamily KQT member 1 (Homo sapiens), P51787; CHO-K1 KCNQ1, thallium flux FluxOR fluorescence; active compounds read high; B-score at 10 µM; 0.35% of 310,000 active; AID 2648, 2010;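 active = fluorescence ratio B-score, a plate-corrected score, at least three library SD, with initial intensity B-score within 5 SD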
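Medium – assay buffer, equal DMSO in all wells · Material – CHO-K1 cell line with stable KCNQ1 potassium channel expression · Signal – kinetic FluxOR thallium fluorescence, 10-s 1-Hz baseline, 110-s post-stimulus read · Compound – single concentration per compound, DMSO matched to controls · Schedule – 37 °C overnight plating, 90-min dark dye load, 20-min compound pretreatment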
hERG protect: hERG rescue from dofetilide block, primary screen, cell-based, CHO-hERG, FluxOR thallium flux, dofetilide IC70. dofetilide IC70 present. activation (rescue from dofetilide block), less the hit threshold, % at 10 µM. 0.51% of 310,000 active;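 active = activation above the mean of controls blocked by dofetilide plus 5 SD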;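 note: thallium influx through hERG after potassium depolarization seen as dye fluorescence rise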
Mot1-301 SUMO: yeast Mot1-301 growth rescue at high temperature, primary screen, SUMOylation pathway inhibitor project, S. cerevisiae, ATP luminescence, 38.5C; S. cerevisiae Mot1-301 growth rescue; percent above DMSO median, 100 means doubled; growth rescue, % at 18.8 µM; 1% of 320,000 active;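 active = every valid replicate shows activation above 250% relative to neutral control wells; inactive = the rest, any valid replicate at or below 250%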;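 note: OY570 slx delta 5 strain wells were the positive control but not used for scaling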
KCNQ1 inh: inhibitors of human KCNQ1 channel, primary screen, cell-based, thallium flux, high-throughput. CHO-K1 KCNQ1, FluxOR thallium flux fluorescence; active compounds read high. B-score at 10 µM. 1.3% of 310,000 active;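 active = compounds whose thallium flux B-score, printed positive for inhibition, exceeds three library SD while starting fluorescence stays within three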;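 note: channel opened by potassium depolarization with thallium stimulus after 20 min compound exposure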
KCC2 mod: KCC2 cotransporter modulators, thallium flux, primary screen, cell-based, HEK293 KCC2, FluoZin-2 fluorescence, MLSMR; KCC2 cells, thallium flux FluoZin-2 fluorescence; B-score of Tl+ flux slope (higher = more flux/activation; lower = inhibition) at 10 µM; 2.2% of 190,000 active;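 active = thallium flux slope and its plate-corrected score both differing from the plate sample mean at a set confidence after two filtering rounds, in either direction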;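 note: slope of fluorescence scaled to starting intensity during 10 to 20 s after thallium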
AI-2 QS modul: Vibrio harveyi AI-2 quorum sensing modulators, primary screen, JMH597 strain, luminescence/OD600 ratio. Vibrio harveyi JMH597 AI-2 luminescence/OD600 ratio, 9 h; active compounds read low; strain lacks LuxN and CqsS sensors; 0 = neutral-control median. activity change, % at 7.5 µM. 0.4% of 300,000 active. AID 2094, 2009; in the data active = activity change below about -75%, passing the limit was not always enough; inconclusive = no clear call, values can overlap the other calls;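 note: luminescence divided by OD600 gain over 9 h not by final OD600 alone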
JMH597 growth rt: Vibrio harveyi growth inhibition, confirmation, counter-screen for AI-2 quorum sensing project, JMH597 strain, OD600 absorbance; shares compounds with AI-2 QS modul; 9 h; lacks LuxN and CqsS sensors; growth inhibition, % at 7.5 µM; 1% of 750 active; AID 2726, 2010;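 active = every replicate shows growth inhibition above 50%; inconclusive = at least half, but not all, replicates pass that cutoff; inactive = fewer than half of replicates pass it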
BB721 const-QS lum: luminescence inhibition in constitutive-on V. harveyi, confirmation, counter-screen for LuxS inhibitor project, strain BB721, luminescence readout. Vibrio harveyi BB721 luminescence, 9 h. AID 2727, 2010. inhibition, % at 7.5 µM. shares compounds with AI-2 QS modul. 95% of 750 active;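 active = inhibition above about 80% in every replicate, not just on average, limit read from the data; inconclusive = at least half of replicates past the limit, but not all; inactive = fewer than half of replicates past the limit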
BB721 growth: growth inhibition of V. harveyi BB721, confirmation, cytotoxicity control for AI-2 quorum sensing inhibitors, strain BB721, absorbance OD600; growth inhibition, % at 7.5 µM; AID 2728, 2010; 3% of 750 active; Vibrio harveyi BB721 growth, 9 h; shares compounds with AI-2 QS modul;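 active = every replicate shows growth inhibition above 50%; inconclusive = at least half but not all replicates above 50% inhibition; inactive = under half of replicates above 50% inhibition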
JMH597 AI-2 mod: Vibrio harveyi AI-2 signaling luminescence modulation – JMH597 strain, confirmation; shares compounds with AI-2 QS modul; Vibrio harveyi JMH597 AI-2 quorum sensing luminescence, 9 h; luxN and CqsS knockout, AI-2 only; inhibition, % at 7.5 µM; 97% of 750 active; AID 2736, 2010;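 active = every replicate shows more than 75% inhibition of signal versus neutral control wells; inconclusive = half to three quarters of replicates exceed 75% inhibition; inactive = fewer than half of replicates exceed 75% inhibition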
Numbers without * were called inactive; i = inactive; ? = inconclusive; . = not tested or not shown.

SMILES | KCNQ1 pot | hERG protect | Mot1-301 SUMO | KCNQ1 inh | KCC2 mod | AI-2 QS modul | JMH597 growth rt | BB721 const-QS lum | BB721 growth | JMH597 AI-2 mod
C#CCNc1c2c(nc3ncnn13)CC(C)CC2 (stereo not given) | i | -9 | -5 | i | -1.3 | 25 | . | . | . | .
COc1ccc(N2CCN(C(=O)Cc3ccc(Cl)cc3)CC2)cc1 | i | -1 | 2 | i | . | 17 | . | . | . | .
O=C(Nc1ccc(N2CCOCC2)cc1)c1ccc(Cl)nc1 | i | -3 | 5 | i | 0.33 | -2 | . | . | . | .
CN(C)c1ccc(C(=O)NNC(=O)c2ccc(Cl)cc2)cc1 | i | -10 | 7 | i | -1.3 | 15 | . | . | . | .
CC1(C)C(=O)Nc2ccccc2N1C(=O)COC(=O)CCSc1ccccc1 | i | -3 | . | i | -0.26 | -85* | 7 | 92* | -29 | 95*
O=C(Cn1cnc2ccccc2c1=O)Nc1ccc(S(=O)(=O)N2CCOCC2)cc1 | i | -9 | 15 | i | -0.37 | -94* | 1 | 99* | -6 | 99*
CC(C)C(=O)OCc1cn(-c2ccc(Cl)c(Cl)c2)nn1 | i | -2 | 13 | i | 0.44 | -82* | 2 | 95* | -11 | 96*
Cc1cccc(NC(=S)N(C)C2CCCCC2)c1 | i | -11 | 1 | i | -0.43 | 19 | . | . | . | .
CC(NC(=S)Nc1ccc(S(=O)(=O)N2CCOCC2)cc1)C1CC2CCC1C2 (stereo not given) | i | -14 | -8 | i | 0.5 | 20 | . | . | . | .
CC1SC(C)C(=O)N(CC(=O)Nc2ccc([N+](=O)[O-])cc2)C1=O (stereo not given) | i | -14 | 2 | i | 0.46 | -94* | 25 | 99* | 19 | 99*
COC(=O)N/N=C/c1ccc(Oc2ccccc2)cc1 | i | -8 | -1 | i | -1.4 | -85* | 23 | 95* | 36 | 95*
Cc1cccc2nc(CSc3nc4ccccc4[nH]3)cn12 | i | -2 | 59 | i | . | ? | -14 | 96* | -42 | 97*
O=C(N/N=C/c1sc(N2CCOCC2)nc1-c1ccccc1)c1ccccc1Cl | i | -4 | -3 | i | -0.1 | 3 | . | . | . | .
O=C(c1cccc(S(=O)(=O)NCc2ccccc2)c1)N1CCCCC1 | i | -19 | -4 | i | . | 19 | . | . | . | .
COc1ccc(OC)c2c1C(=O)c1ccccc1C2=O | i | -43 | 1 | i | i | 20 | . | . | . | .
Cc1ccccc1CSc1nnnn1-c1ccc(C(N)=O)cc1 | i | -5 | 212 | i | . | 11 | . | . | . | .
Cc1nnc(SCc2nnc(-c3cccs3)o2)n1Cc1ccccc1 | i | 1 | -25 | i | 0.08 | 18 | . | . | . | .
Clc1ccc(CON/C=N/c2ncnc3sccc23)cc1 | i | -4 | 8 | i | . | -93* | 17 | 98* | 10 | 99*
O=C(Nc1nncs1)C1COc2ccccc2O1 (stereo not given) | i | -7 | -2 | i | 0.3 | 12 | . | . | . | .
CSc1cccc(NC(=O)CN2C(=O)c3ccccc3S2(=O)=O)c1 | 21* | 6.5* | -10 | i | 0.42 | -86* | 27 | 94* | 5 | 96*
CC(CNC(=O)c1cc(COc2c(F)cccc2F)on1)Oc1cccnc1 (stereo not given) | i | -5 | 7 | i | . | -91* | 25 | 94* | 20 | 96*
O=C(NCc1ccccc1F)Nc1ccc([N+](=O)[O-])cc1 | i | -23 | 5 | i | 0.74 | ? | 15 | 91* | 24 | 93*
O=C(CSc1ccccc1)Nc1ccc(S(=O)(=O)NCC2CCCO2)cc1 (stereo not given) | i | -3 | -19 | i | . | -97* | 22 | 100* | -45 | 100*
COc1cccc(C2NC(c3cccc(OC)c3O)C(C)C(=O)C2C)c1O (stereo not given) | i | -12 | 23 | i | -1.5 | 24 | . | . | . | .
COCC(=O)N1CCC(Oc2ccc(C(=O)N(C)CCCC3CCCC3)cc2)CC1 | i | -9 | -11 | i | . | 24 | . | . | . | .
SMILES | KCNQ1 pot | hERG protect | Mot1-301 SUMO | KCNQ1 inh | KCC2 mod | AI-2 QS modul | JMH597 growth rt | BB721 const-QS lum | BB721 growth | JMH597 AI-2 mod
O=C(/C=C/c1cccc(Cl)c1)NCc1cccs1 | i | -6 | 24 | i | -0.53 | -83* | 16 | 90* | 15 | 91*
COc1ccc(OC)c(N/C(C)=C/C(=O)c2ccncc2)c1 | i | -20 | -23 | i | . | -5 | . | . | . | .
Cc1ccc(-c2ccc(/C=N/c3ncn[nH]3)o2)cc1Cl | i | -10 | . | i | 0.28 | 24 | . | . | . | .
COc1cc(/C=N\NC(=O)Cn2nnc3ccccc32)cc(OC)c1OC | i | -5 | -10 | i | . | -87* | -3 | 93* | -34 | 96*
COc1ccc(OC)c(C(=O)c2c(C)oc3cc([N+](=O)[O-])c(O)c([N+](=O)[O-])c23)c1 | i | -9 | -1 | i | -0.14 | 22 | . | . | . | .
CS(=O)(=O)N(CCc1ccccc1)CC(=O)N1CCCCC1 | i | -5 | 46 | i | -0.2 | 14 | . | . | . | .
CCC(C(=O)Nc1c(C)cc(C)cc1C)N1CCCCCC1 (stereo not given) | i | -15 | -5 | i | . | -85* | -8 | 2 | -1 | 4
Cc1nc2ccccc2cc1OCc1ccccc1 | i | -23 | -10 | i | -2.2 | -81* | 24 | 93* | ? | 96*
CCOC(=O)c1ccc(Nc2ncnc3c2cnn3C)cc1 | i | -5 | -2 | i | -0.61 | 17 | . | . | . | .
Cc1cccc(NC(=S)NCC(c2cccnc2)N(C)C)c1 (stereo not given) | i | -7 | 3 | i | 0.28 | 15 | . | . | . | .
